hERG protect: compounds protecting human hERG from proarrhythmic drug block; Q12809; activation (rescue from dofetilide block), less the hit threshold, % at 10 µM; 310,000 tested, 0.51% active; CHO-hERG, FluxOR thallium flux, dofetilide IC70 present;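 active = activation above the mean of controls blocked by dofetilide plus 5 SD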;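 note: thallium influx through hERG after potassium depolarization seen as dye fluorescence rise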
KCNK9 block: human KCNK9 channel inhibition. HEK293 KCNK9, FluxOR thallium flux fluorescence; active compounds read low. B-score at 10 µM. 310,000 tested, 1.2% active;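 active = ratio B-score over 3 SD below the library mean, with starting fluorescence within 5 SD of its mean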;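 note: negative B-score means less thallium flux so channel inhibition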
KCNK3 block: human KCNK3 channel inhibition, primary screen; O14649; CHO-KCNK3 thallium flux, FluxOR fluorescence; active compounds read low; B-score at 10 µM; 340,000 tested, 0.84% active; AID 602410;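 active = B-score under library mean minus 4 SD, starting fluorescence ratio at most library mean plus 5 SD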;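 note: more negative B-score means stronger inhibition of thallium flux through KCNK3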
Target sequence (O14649 whole entry, looked up): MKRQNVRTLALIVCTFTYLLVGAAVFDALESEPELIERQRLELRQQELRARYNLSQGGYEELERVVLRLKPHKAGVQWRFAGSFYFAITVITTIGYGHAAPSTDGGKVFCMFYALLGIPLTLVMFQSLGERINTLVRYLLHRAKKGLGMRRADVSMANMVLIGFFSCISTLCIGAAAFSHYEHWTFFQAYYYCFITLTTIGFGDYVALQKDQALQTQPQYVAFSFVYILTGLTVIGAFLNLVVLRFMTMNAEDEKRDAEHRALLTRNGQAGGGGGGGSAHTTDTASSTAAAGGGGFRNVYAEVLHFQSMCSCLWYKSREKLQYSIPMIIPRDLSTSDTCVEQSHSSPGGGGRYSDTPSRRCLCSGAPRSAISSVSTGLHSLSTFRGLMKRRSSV
KCNQ1 block: human KCNQ1 channel inhibition | P51787 | CHO-K1 KCNQ1, FluxOR thallium flux fluorescence; active compounds read high | B-score at 10 µM | 310,000 tested, 1.3% active | AID 2642;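 active = compounds whose thallium flux B-score, printed positive for inhibition, exceeds three library SD while starting fluorescence stays within three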;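 note: channel opened by potassium depolarization with thallium stimulus after 20 min compound exposure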
KCNQ1 act: potentiators or activators of human KCNQ1 potassium channel; AID 2648; B-score at 10 µM; 310,000 tested, 0.35% active; P51787; CHO-K1 KCNQ1, thallium flux FluxOR fluorescence; active compounds read high;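 active = fluorescence ratio B-score, a plate-corrected score, at least three library SD, with initial intensity B-score within 5 SD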
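Test system: CHO-K1 cells stably expressing KCNQ1 / Medium: assay buffer / Also added: depolarizing K+/Tl+ stimulus, K2SO4 and Tl2SO4 each 12.5 mM in 5x stock / Incubation: 90 min dye loading and 20 min compound exposure, both at room temperature / Signal: thallium influx via FluxOR fluorescence, kinetic imaging / Evaluation: B score of baseline-normalized fluorescence ratio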
Kir21 inh: blocks the mouse Kir2.1 inward-rectifier potassium channel; B-score at 10 µM; 310,000 tested, 0.85% active; P35561; HEK293-Kir2.1, FluxOR thallium flux fluorescence; active compounds read low;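 active = fluorescence ratio B-score at or below minus 3 SD of library scores, with starting-brightness B-score within 2 SD, cut at about -4.2 in these data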;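 note: channel flux triggered by added potassium and thallium sulfate stimulus; B-score of peak minus minimum fluorescence over baseline after thallium stimulus; more negative B-score means stronger Kir2.1 block with less thallium influx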
Active calls of the source: *; i = inactive; nt = no result shown. Shown are actives, neighbours in structure and some others; about 3.7% of the full set was active somewhere.

SMILES	hERG protect	KCNK9 block	KCNK3 block	KCNQ1 block	KCNQ1 act	Kir21 inh
Oc1c(N=NC(=S)Nc2ccccc2F)c2ccccc2n1Cc1ccccc1Cl	21.2*	i	i	i	10*	-0.89
Cc1ccc(S[C@@H](CCN2CC[C@H](C(C)(C)C)CCC2=O)c2ccccc2)cc1	-5.7	i	i	7*	i	-0.9
Cc1ccc(C(=O)C2(C)C3c4cc(Br)ccc4OC(=O)C32C(=O)c2ccco2)cc1 (stereo not drawn)	-6.8	-7.68*	i	i	i	-0.33
CC(C)CCNC(=O)Cn1c(=O)oc2cc(S(=O)(=O)N3CCc4ccccc43)ccc21	-1.1	-9.21*	i	i	i	-0.56
CCOc1ccc(/C=N/O)cc1	-6.4	i	i	i	i	-1.74
CCOC(=O)C1CCCN(C(=O)CN2C(=O)NC(C)(c3ccc4ccccc4c3)C2=O)C1 (stereo not drawn)	-12.5	i	i	i	i	-2.95
CCn1c(=S)[nH]c2c(c1=O)C(C)(C)Cc1ccccc1-2	45.4*	i	i	i	17*	0.86
Cc1ccc(OC(=O)c2ccc3nc(C)sc3c2)cc1	-5.9	i	nt	i	i	-0.96
CC(Cc1cccs1)NC(=O)Nc1ccc(Cl)cc1 (stereo not drawn)	-3.9	i	i	i	i	-0.1
Cc1ccc(OC(=O)CCC(=O)Nc2ccc(C(N)=O)cc2)cc1	-2.1	i	i	i	i	0.25
Cc1ccnc(SC2CC(=O)N(c3ccc(F)cc3)C2=O)n1 (stereo not drawn)	-7.2	i	i	i	i	-1.7
OC(COCc1ccc(Cl)cc1)CN1CCN(CC(O)COCc2ccc(Cl)cc2)CC1 (stereo not drawn)	-18.6	i	i	i	i	-4.88*
Cc1nc2cc3c(cc2c(C)c1C(=O)OC(C)C)OCO3	-8.4	i	i	i	i	1.26
OCCNc1nc(Nc2ccccc2)nc(Nc2ccccc2)n1	-10.4	i	i	i	i	2.19
Cc1cccc(NC(=O)C(c2ccccc2Cl)N2CCOCC2)c1 (stereo not drawn)	-11.8	i	i	i	i	-0.11
CCC(=O)OCCNc1cc(Sc2nccn2C)c2nonc2c1[N+](=O)[O-]	-38.2	i	i	7*	i	-2
CC(=O)Oc1ccc(C(c2ccc(OC(C)=O)cc2)c2ccccn2)cc1	-5.4	i	i	i	i	-4.34*
O=C(Nc1cccc(-c2ccc(F)cc2)c1)C1CCCN(C(=O)c2cscn2)C1 (stereo not drawn)	-6.3	i	i	i	i	-0.17
O=C(NC1CCCCC1)C(c1ccccc1)N(Cc1ccc2c(c1)OCO2)C(=O)c1cnsn1 (stereo not drawn)	-1.8	i	i	6*	i	-0.65
NC(=S)N=Nc1c(O)n(Cc2ccccc2)c2ccccc12	-4.4	i	i	i	i	3.23
Cc1ccc(S(=O)(=O)N(C)c2ccc(C)c([N+](=O)[O-])c2)cc1	-12.8	i	i	i	i	0.3
CC(C)C(=O)Nc1ccc(NC(=O)CCc2ccccc2)cn1	9.1*	i	i	i	i	0.6
O=C(NNC(=S)NC(=O)c1ccc(Br)cc1)c1cccc([N+](=O)[O-])c1	-1.1	i	i	i	21*	0.01
C=CCNC(=S)Nc1sc2c(c1C(=O)OCC)CC(C(C)C)OC2 (stereo not drawn)	-1.0	i	i	i	48*	1.07
CCCCCCCNC(=O)C1(CC2CC(c3ccc(Cl)cc3)=NO2)CCNCC1 (stereo not drawn)	-16.7	i	i	i	i	-10.2*
SMILES	hERG protect	KCNK9 block	KCNK3 block	KCNQ1 block	KCNQ1 act	Kir21 inh
Nc1nnc(SCc2ccc([N+](=O)[O-])cc2)s1	-9.9	i	i	i	i	-2.35
O=C(Nc1cc(Oc2ccccc2)cc([N+](=O)[O-])c1)C12CC3CC(C1)CC(n1cnc(Cl)n1)(C3)C2	-23.7	i	i	12*	i	0.01
Clc1ccc(OCc2cc(-c3ccccc3)no2)c(Cl)c1	0.4	-7.4*	i	i	i	1.75
Cc1ccc(-c2onc3ccc(C(=O)/C=C/N(C)C)cc23)cc1	-15.6	i	i	i	i	3.46
CCCn1c(SCC(=O)N2CCN(C(C)=O)CC2)nc2sc3c(c2c1=O)CCC3	24.7*	i	i	i	16*	-1.78
O=C(Nc1ccc(Cl)c(S(=O)(=O)N2CCOCC2)c1)c1cc(=O)[nH]c2ccccc12	nt	nt	i	nt	nt	nt
O=C(CN1CCOCC1)Nc1ccc(Cl)c(Cl)c1	5.9*	i	i	i	i	1.2
COC(=O)c1cc2occc2n1Cc1ccc(Cl)cc1	-15.1	i	i	i	i	-0.19
O=C(NC(=O)N1CCCCCC1)c1ccc(Cl)cc1	-8.5	i	i	i	i	0.57
CCOc1ccc(-n2cc(C(=O)Nc3cccc(C)n3)c3cc(OC)c(OC)cc3c2=O)cc1	-14.3	i	i	i	13*	0.93
O=c1c2[nH]c3cccc(Cl)c3c2ncn1Cc1ccco1	-8.1	i	i	i	i	2.26
CC(OC(=O)CCN1C(=O)C2CC=CCC2C1=O)C(=O)Nc1ccc(F)cc1 (stereo not drawn)	nt	nt	i	nt	nt	nt
COc1cnc(-c2ccccn2)nc1Oc1ccc(Cl)c2ccccc12	-3.9	-8.06*	i	i	i	1.28
O=C(CSc1nnc(C2CC2)n1Cc1ccccc1)c1cc2ccccc2o1	-7.8	i	i	i	i	-4.48*
O=C(NCc1ccccc1Cl)C1CCC(CNc2nc(=S)[nH]c3ccccc23)CC1 (stereo not drawn)	5.6*	i	i	i	i	1.35
Cc1ccc(NC(=O)CN2C(=O)S/C(=C\c3ccc(-c4cccc(C(=O)O)c4C)o3)C2=O)cc1	14.9*	i	nt	i	i	-10.2
OC1(c2ccc3c(c2)OCO3)CCN(Cc2ccc(F)cc2)CC1	-6.2	i	i	i	i	-4.5*
Cc1ccc(CN2[C@@H](CC(C)C)COCCS2(=O)=O)cc1	-10.9	i	i	i	i	-1.94
O=C(c1cccc(F)c1)N1CCCc2ccccc21	-4.0	i	i	i	i	0.83
CC(=O)c1cccc(NC(=S)N2CCN(c3ccccn3)CC2)c1	-6.9	i	i	i	i	-0.73

Source: PubChem BioAssay
